Results: ChEMBL document CHEMBL3046951, “Volatile constituents from the leaves of Callicarpa japonica Thunb. and their antibacterial activities” (2004)

Tests used:
Assay type in all cases: functional
Listeria monocytogenes [1] = assay: Antimicrobial activity against Listeria monocytogenes ATCC 19111 assessed as growth inhibition rate at 1470.8 mg/l after 72 hr by spectrophotometry; conditions: ATCC 19111, 72 h, read-out: GI
In short: (§1)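 L. monocytogenes was grown at 30 °C in tryptic soy broth, subcultured for 18 h, and exposed to pure volatile compounds (>95% purity). Growth was followed by Bioscreen C optical density every 24 h for 72 h against a 10% Tween 80 control.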

Vibrio parahaemolyticus [2] = assay: Antimicrobial activity against Vibrio parahaemolyticus ATCC 33844 assessed as growth inhibition rate at 1470.8 mg/l after 72 hr by spectrophotometry; conditions: ATCC 33844, 72 h, read-out: GI
Salmonella typhimurium [3] = assay: Antimicrobial activity against Salmonella enterica subsp. enterica serovar Typhimurium ATCC 14028 assessed as growth inhibition rate at 1470.8 mg/l after 72 hr by spectrophotometry; conditions: ATCC 14028, 72 h, read-out: GI
In short: (§2)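 Salmonella Typhimurium ATCC 14028 grown in nutrient broth at 30 °C, precultured 24 h, then subcultured 1:100 for 18 h before testing. Single volatile compounds (>95% pure) were added. OD was read every 24 h over 72 h in a Bioscreen C, with 10% Tween 80 as the comparison control.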

Escherichia coli [4] = assay: Antimicrobial activity against Escherichia coli O157:H7 ATCC 43894 assessed as growth inhibition rate at 1470.8 mg/l after 72 hr by spectrophotometry; conditions: O157:H7 ATCC 43894, 72 h, read-out: GI
Staphylococcus aureus [5] = assay: Antimicrobial activity against Staphylococcus aureus ATCC 25923 assessed as growth inhibition rate at 1470.8 mg/l after 72 hr by spectrophotometry; conditions: ATCC 25923, 72 h, read-out: GI
Bacillus cereus [6] = assay: Antimicrobial activity against Bacillus cereus ATCC 11778 assessed as growth inhibition rate at 1470.8 mg/l after 72 hr by spectrophotometry; conditions: ATCC 11778, 72 h, read-out: GI
In short: (§3)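 Pure volatile compounds (purity >95%; one at 90%) were tested against B. cereus ATCC 11778. The strain was grown at 30 °C in nutrient broth for 24 h, then subcultured for 18 h. Optical density was read in a Bioscreen C every 24 h for 72 h, with 10% Tween 80 as the control.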

Listeria monocytogenes [7] = assay: Antimicrobial activity against Listeria monocytogenes ATCC 19111 assessed as growth inhibition rate at 3.8 mg/l after 72 hr by spectrophotometry; conditions: ATCC 19111, 72 h, read-out: GI; in short: as §1
Vibrio parahaemolyticus [8] = assay: Antimicrobial activity against Vibrio parahaemolyticus ATCC 33844 assessed as growth inhibition rate at 3.8 mg/l after 72 hr by spectrophotometry; conditions: ATCC 33844, 72 h, read-out: GI
Salmonella typhimurium [9] = assay: Antimicrobial activity against Salmonella enterica subsp. enterica serovar Typhimurium ATCC 14028 assessed as growth inhibition rate at 3.8 mg/l after 72 hr by spectrophotometry; conditions: ATCC 14028, 72 h, read-out: GI; in short: as §2
Escherichia coli [10] = assay: Antimicrobial activity against Escherichia coli O157:H7 ATCC 43894 assessed as growth inhibition rate at 3.8 mg/l after 72 hr by spectrophotometry; conditions: O157:H7 ATCC 43894, 72 h, read-out: GI
Staphylococcus aureus [11] = assay: Antimicrobial activity against Staphylococcus aureus ATCC 25923 assessed as growth inhibition rate at 3.8 mg/l after 72 hr by spectrophotometry; conditions: ATCC 25923, 72 h, read-out: GI
Bacillus cereus [12] = assay: Antimicrobial activity against Bacillus cereus ATCC 11778 assessed as growth inhibition rate at 3.8 mg/l after 72 hr by spectrophotometry; conditions: ATCC 11778, 72 h, read-out: GI; in short: as §3

Row | Structure (SMILES) | inhibition of growth at 1470.8 µg/mL (Listeria monocytogenes [1]) [%] | inhibition of growth at 1470.8 µg/mL (Vibrio parahaemolyticus [2]) [%] | inhibition of growth at 1470.8 µg/mL (Salmonella typhimurium [3]) [%] | inhibition of growth at 1470.8 µg/mL (Escherichia coli [4]) [%] | inhibition of growth at 1470.8 µg/mL (Staphylococcus aureus [5]) [%] | inhibition of growth at 1470.8 µg/mL (Bacillus cereus [6]) [%] | inhibition of growth at 3.8 µg/mL (Listeria monocytogenes [7]) [%] | inhibition of growth at 3.8 µg/mL (Vibrio parahaemolyticus [8]) [%] | inhibition of growth at 3.8 µg/mL (Salmonella typhimurium [9]) [%] | inhibition of growth at 3.8 µg/mL (Escherichia coli [10]) [%] | inhibition of growth at 3.8 µg/mL (Staphylococcus aureus [11]) [%] | inhibition of growth at 3.8 µg/mL (Bacillus cereus [12]) [%]
1 | C=C1CC/C=C(/C)CC[C@@H]2[C@@H]1CC2(C)C [CARYOPHYLLENE] | 7.2 | 26.5 | 10.2 | 12.8 | 54.7 | 32.1 |  |  |  |  |  | 
2 | C=CC(C)(O)CCC=C(C)C (configuration not stated) [LINALOOL] |  |  |  |  |  |  | 0.6 | 0 | 8.2 | 2.1 | 2.6 | 8.6
